From ChEMBL document CHEMBL6092224, “The Discovery and Preclinical Profile of ALG-000184, a Prodrug of the Potent Hepatitis B Virus Capsid Assembly Modulator ALG-001075” (J Med Chem, 2024)

Tests used:
[1] = test system: Hepatitis B virus; experiment: Antiviral activity against HBV genotype D infected in human HepG2.117 cells assessed as decrease in HBV DNA production by qPCR analysis; assay type: functional, organism-based
Outline: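 HepG2.117 cells (integrated genotype D HBV genome, Tet-off promoter; kept in 1 μg/mL doxycycline) were seeded at 20,000 cells/well and given serial compound dilutions (2% DMSO) for 3 days at 37 °C. Lysates were taken in 0.33% NP40. Intracellular HBV DNA was quantified by qPCR and EC50/EC90 derived. For serum shift, 40% human serum was present during incubation. Mean ± SEM, n=3 (serum) or 13.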

[2] = Mutagenicity in Salmonella typhimurium TA97a by Ames test; assay type: toxicity; conditions: salmonella enterica subsp. enterica serovar typhimurium
[3] = Mutagenicity in Salmonella typhimurium TA98 by Ames test; assay type: toxicity; conditions: salmonella enterica subsp. enterica serovar typhimurium
[4] = Metabolic stability in human plasma assessed as half life; assay type: ADME, cell-free
[5] = biological target: Cytochrome P450 3A4 (Homo sapiens, UniProt P08684); experiment: Inhibition of CYP3A4 in human liver microsomes in presence of NADPH; assay type: ADME, Microsome
Sequence of Cytochrome P450 3A4 (P08684 whole entry): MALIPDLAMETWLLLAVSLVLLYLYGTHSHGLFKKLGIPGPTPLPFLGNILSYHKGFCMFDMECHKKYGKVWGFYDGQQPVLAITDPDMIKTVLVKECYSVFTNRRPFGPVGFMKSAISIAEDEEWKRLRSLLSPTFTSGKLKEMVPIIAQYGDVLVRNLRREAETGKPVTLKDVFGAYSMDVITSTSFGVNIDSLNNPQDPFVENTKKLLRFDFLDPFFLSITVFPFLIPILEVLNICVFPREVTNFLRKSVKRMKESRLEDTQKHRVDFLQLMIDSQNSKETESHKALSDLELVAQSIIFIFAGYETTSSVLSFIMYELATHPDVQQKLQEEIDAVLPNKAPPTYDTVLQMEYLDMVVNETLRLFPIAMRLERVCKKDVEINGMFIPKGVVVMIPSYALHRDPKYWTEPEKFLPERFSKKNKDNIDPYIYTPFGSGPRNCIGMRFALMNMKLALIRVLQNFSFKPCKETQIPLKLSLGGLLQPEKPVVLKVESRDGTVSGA
Outline: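 Pooled human liver microsomes in 100 mM potassium phosphate pH 7.4, 3 mM MgCl2, 1 mM NADPH, 37 °C, with CYP3A4-specific probe substrate; test compound over 0.069–50 μM or 0.03–100 μM final, IC50 derived.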

[6] = Metabolic stability in mouse liver microsomes assessed as half life at 1 uM incubated upto 60 mins in presence of NADPH; assay type: ADME, Microsome
Outline: (§1)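 Compound at 1 μM incubated at 37 °C with liver microsomes of each species for 0, 15, 30 and 60 min, with and without NADPH; half-life determined.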

[7] = Metabolic stability in dog plasma assessed as half life; assay type: ADME, cell-free, Canis lupus familiaris
[8] = Metabolic stability in dog liver microsomes assessed as half life at 1 uM incubated upto 60 mins in presence of NADPH; assay type: ADME, Canis lupus familiaris, Microsome; outline: as §1
[9] = biological target: Solute carrier organic anion transporter family member 1B3 (Homo sapiens, UniProt Q9NPD5); experiment: Inhibition of OATP1B3 (unknown origin) transfected in HEK293 cells; assay type: cell-based
Sequence of Solute carrier organic anion transporter family member 1B3 (Q9NPD5 whole entry): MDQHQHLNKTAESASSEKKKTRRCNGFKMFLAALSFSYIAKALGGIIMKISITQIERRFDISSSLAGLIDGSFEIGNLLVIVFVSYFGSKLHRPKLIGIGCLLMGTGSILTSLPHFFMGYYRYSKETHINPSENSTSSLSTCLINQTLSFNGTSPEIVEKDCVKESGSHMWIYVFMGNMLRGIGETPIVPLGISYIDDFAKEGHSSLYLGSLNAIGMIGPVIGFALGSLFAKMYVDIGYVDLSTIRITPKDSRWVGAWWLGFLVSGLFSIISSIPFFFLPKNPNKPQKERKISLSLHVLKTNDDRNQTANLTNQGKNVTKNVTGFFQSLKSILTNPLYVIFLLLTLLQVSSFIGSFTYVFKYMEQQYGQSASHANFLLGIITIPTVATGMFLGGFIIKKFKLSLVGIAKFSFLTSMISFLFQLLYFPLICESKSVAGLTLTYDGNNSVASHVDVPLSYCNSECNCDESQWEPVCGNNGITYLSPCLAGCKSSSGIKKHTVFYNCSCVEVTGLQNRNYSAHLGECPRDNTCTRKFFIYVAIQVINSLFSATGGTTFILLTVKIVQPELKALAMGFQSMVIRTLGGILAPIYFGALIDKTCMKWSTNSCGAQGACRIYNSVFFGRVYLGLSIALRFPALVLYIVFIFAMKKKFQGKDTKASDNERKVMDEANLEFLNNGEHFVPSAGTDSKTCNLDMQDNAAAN
Outline: (§2)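 HEK-293 cells transfected with the uptake transporter; uptake of known probe substrates measured with test compound at eight concentrations (0.0229–50.0 μM or 0.0457–100 μM); inhibition at each concentration used to calculate IC50.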

[10] = Mutagenicity in Salmonella typhimurium TA1535 by Ames test; assay type: toxicity; conditions: salmonella enterica subsp. enterica serovar typhimurium
[11] = biological target: Cytochrome P450 2C8 (Homo sapiens, UniProt P10632); experiment: Inhibition of CYP2C8 in human liver microsomes in presence of NADPH; assay type: ADME, Microsome
Sequence of Cytochrome P450 2C8 (P10632 whole entry, canonical isoform): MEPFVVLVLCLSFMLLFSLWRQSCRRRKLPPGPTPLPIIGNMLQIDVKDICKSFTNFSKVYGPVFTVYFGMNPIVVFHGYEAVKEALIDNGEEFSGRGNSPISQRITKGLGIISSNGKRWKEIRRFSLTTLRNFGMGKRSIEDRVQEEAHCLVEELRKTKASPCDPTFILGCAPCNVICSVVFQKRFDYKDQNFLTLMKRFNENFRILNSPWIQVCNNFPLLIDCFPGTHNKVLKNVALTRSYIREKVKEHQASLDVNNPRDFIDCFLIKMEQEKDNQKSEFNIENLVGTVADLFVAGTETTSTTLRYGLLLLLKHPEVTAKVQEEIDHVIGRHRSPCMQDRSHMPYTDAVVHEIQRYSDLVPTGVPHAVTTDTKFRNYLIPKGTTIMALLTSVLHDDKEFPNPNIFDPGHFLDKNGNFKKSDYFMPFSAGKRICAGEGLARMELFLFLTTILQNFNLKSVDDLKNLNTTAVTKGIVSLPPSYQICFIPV
Outline: (§3)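 Pooled human liver microsomes with CYP isoform-specific probe substrates, in 100 mM potassium phosphate pH 7.4, 3 mM MgCl2 and 1 mM NADPH, at 37 °C. Final test ranges were 0.069–50 μM or 0.03–100 μM; IC50 was determined.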

[12] = biological target: Cytochrome P450 1A2 (Homo sapiens, UniProt P05177); experiment: Inhibition of CYP1A2 in human liver microsomes in presence of NADPH; assay type: ADME, Microsome; outline: as §3
[13] = biological target: Solute carrier organic anion transporter family member 1B1 (Homo sapiens, UniProt Q9Y6L6); experiment: Inhibition of OATP1B1 (unknown origin) transfected in HEK293 cells; assay type: cell-based; outline: as §2
Sequence of Solute carrier organic anion transporter family member 1B1 (Q9Y6L6 whole entry): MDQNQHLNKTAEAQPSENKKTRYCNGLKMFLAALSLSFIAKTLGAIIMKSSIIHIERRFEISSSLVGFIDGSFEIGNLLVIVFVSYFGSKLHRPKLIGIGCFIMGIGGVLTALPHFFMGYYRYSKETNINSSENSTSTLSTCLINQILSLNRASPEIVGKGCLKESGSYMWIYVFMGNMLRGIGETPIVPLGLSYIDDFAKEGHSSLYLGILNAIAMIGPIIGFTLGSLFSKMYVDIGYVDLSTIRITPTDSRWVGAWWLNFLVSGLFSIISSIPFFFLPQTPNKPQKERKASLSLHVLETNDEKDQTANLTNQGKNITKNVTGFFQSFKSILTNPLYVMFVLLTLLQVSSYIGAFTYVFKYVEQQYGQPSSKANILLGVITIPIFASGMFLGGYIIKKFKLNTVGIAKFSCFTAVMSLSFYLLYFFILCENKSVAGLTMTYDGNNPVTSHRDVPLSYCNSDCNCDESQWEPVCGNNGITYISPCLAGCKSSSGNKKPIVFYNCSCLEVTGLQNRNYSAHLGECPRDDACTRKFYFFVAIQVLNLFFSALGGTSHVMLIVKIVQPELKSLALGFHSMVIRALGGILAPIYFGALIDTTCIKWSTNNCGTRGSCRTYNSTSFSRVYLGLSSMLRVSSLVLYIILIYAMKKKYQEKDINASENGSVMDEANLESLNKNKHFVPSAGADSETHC

[14] = Genotoxicity in human TK6 cells measured for 4 to 27 hrs by micronucleus test; assay type: toxicity, cell-based; conditions: time 4-27 hrs
[15] = biological target: T1, Cytochrome P450 2B6 (Homo sapiens, UniProt P20813); experiment: Inhibition of CYP2B6 in human liver microsomes in presence of NADPH; assay type: ADME, Microsome; outline: as §3
T1 sequence (P20813 whole entry): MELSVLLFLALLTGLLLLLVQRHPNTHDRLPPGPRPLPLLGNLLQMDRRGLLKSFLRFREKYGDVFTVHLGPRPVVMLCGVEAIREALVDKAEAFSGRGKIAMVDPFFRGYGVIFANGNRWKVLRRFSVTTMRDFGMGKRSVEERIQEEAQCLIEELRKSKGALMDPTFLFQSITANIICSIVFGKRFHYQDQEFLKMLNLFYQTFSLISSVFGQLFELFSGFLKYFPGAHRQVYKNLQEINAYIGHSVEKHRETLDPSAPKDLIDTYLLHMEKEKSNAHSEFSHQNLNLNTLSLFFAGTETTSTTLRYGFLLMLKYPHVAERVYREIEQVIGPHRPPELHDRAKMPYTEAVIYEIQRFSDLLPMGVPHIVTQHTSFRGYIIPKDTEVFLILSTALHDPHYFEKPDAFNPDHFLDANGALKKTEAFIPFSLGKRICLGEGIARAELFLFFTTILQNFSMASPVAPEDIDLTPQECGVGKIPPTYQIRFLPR

[16] = biological target: UGT1A1 (Homo sapiens, UniProt P22309); experiment: Inhibition of recombinant human UGT1A1 at 10 uM in presence of UDPGA relative to control
Outline: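 Recombinant human UGT1A1 at 0.05 mg/mL with 5 mM UDPGA cofactor, 10 min incubation; test compound at single 10 μM concentration.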

[17] = Metabolic stability in human liver microsomes assessed as half life at 1 uM incubated upto 60 mins in presence of NADPH; assay type: ADME, Microsome; outline: as §1
[18] = Mutagenicity in Salmonella typhimurium TA100 by Ames test; assay type: toxicity; conditions: salmonella enterica subsp. enterica serovar typhimurium
[19] = biological target: Cytochrome P450 2C19 (Homo sapiens, UniProt P33261); experiment: Inhibition of CYP2C19 in human liver microsomes in presence of NADPH; assay type: ADME, Microsome; outline: as §3
Sequence of Cytochrome P450 2C19 (P33261 whole entry): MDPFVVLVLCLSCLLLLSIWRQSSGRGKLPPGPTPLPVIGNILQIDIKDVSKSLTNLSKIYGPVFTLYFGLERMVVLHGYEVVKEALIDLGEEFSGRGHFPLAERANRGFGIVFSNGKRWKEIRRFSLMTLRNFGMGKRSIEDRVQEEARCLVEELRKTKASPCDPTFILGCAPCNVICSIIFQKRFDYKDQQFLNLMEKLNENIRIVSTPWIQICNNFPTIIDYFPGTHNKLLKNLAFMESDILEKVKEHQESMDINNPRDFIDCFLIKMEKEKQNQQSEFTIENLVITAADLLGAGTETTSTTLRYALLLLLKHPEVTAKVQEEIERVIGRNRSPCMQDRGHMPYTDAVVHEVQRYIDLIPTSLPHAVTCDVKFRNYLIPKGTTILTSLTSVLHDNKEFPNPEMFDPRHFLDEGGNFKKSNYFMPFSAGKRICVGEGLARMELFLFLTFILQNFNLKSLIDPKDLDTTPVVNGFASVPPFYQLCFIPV

[20] = biological target: Voltage-gated inwardly rectifying potassium channel KCNH2 (Homo sapiens, UniProt Q12809); experiment: Inhibition of hERG expressed in mammalian cells at 10 uM by automated patch-clamp method; assay type: toxicity, cell-based
Sequence of Voltage-gated inwardly rectifying potassium channel KCNH2 (Q12809 whole entry): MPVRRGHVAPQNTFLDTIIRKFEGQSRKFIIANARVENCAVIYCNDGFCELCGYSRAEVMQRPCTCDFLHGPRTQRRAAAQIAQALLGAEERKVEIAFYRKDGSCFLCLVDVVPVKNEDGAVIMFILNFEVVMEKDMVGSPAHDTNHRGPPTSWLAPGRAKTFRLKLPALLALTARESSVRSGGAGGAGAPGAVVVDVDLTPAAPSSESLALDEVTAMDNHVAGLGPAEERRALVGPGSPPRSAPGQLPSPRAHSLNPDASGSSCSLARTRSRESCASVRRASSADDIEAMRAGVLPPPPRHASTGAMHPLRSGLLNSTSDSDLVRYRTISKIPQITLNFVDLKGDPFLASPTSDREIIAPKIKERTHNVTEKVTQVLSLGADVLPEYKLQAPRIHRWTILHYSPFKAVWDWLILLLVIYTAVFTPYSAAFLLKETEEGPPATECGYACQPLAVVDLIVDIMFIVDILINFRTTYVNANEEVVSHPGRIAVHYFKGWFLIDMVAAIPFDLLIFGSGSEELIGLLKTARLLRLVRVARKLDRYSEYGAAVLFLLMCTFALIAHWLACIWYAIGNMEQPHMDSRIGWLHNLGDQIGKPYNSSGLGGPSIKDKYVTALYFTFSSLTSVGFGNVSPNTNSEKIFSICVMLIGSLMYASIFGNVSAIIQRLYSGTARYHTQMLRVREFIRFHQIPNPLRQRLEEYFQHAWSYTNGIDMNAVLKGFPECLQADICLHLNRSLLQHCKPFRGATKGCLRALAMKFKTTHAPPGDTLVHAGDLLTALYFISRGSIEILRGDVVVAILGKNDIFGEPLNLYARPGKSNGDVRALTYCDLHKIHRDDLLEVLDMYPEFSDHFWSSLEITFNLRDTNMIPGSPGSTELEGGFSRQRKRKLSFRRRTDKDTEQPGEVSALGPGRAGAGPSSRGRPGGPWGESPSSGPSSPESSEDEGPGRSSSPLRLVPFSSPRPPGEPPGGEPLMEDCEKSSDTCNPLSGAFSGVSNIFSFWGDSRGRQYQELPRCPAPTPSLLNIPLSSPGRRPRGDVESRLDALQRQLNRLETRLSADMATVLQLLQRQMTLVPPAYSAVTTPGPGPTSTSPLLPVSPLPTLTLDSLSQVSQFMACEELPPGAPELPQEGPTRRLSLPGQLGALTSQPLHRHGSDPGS
Outline: (§4)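 Currents of hERG, Nav1.5 or Cav1.2 channels expressed in mammalian cells recorded by automated patch clamp (QPatch 48) at room temperature.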

[21] = Metabolic stability in Cynomolgous monkey liver microsomes assessed as half life at 1 uM incubated upto 60 mins in presence of NADPH; assay type: ADME, Macaca fascicularis, Microsome; conditions: cynomolgus monkey; outline: as §1
[22] = Metabolic stability in rat liver microsomes assessed as half life at 1 uM incubated upto 60 mins in presence of NADPH; assay type: ADME, Microsome; outline: as §1
[23] = biological target: Cytochrome P450 2C9 (Homo sapiens, UniProt P11712); experiment: Inhibition of CYP2C9 in human liver microsomes in presence of NADPH; assay type: ADME, Microsome; outline: as §3
Sequence of Cytochrome P450 2C9 (P11712 whole entry): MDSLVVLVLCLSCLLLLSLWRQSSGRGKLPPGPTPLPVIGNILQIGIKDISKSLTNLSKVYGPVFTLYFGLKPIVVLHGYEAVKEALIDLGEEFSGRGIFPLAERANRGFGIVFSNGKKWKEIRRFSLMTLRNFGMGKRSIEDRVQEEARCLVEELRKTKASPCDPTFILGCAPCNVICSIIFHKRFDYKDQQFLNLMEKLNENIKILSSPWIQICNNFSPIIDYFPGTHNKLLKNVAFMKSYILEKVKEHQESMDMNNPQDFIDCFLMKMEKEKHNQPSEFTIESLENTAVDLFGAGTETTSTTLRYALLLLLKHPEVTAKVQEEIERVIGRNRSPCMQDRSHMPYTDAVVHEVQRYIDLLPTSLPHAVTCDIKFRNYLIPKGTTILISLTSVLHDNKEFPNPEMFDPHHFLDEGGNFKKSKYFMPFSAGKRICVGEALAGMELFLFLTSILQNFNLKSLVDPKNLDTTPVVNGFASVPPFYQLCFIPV

[24] = Metabolic stability in rat plasma assessed as half life; assay type: ADME, cell-free
[25] = Metabolic stability in Cynomolgous monkey plasma assessed as half life; assay type: ADME, cell-free, Macaca fascicularis; conditions: cynomolgus monkey
[26] = Mutagenicity in Salmonella […] by Ames test; assay type: toxicity; conditions: salmonella enterica subsp. enterica serovar typhimurium
[27] = test system: Nav1.5; experiment: Inhibition of Nav1.5 (unknown origin) expressed in mammalian cells at 10 uM by automated patch-clamp method; assay type: toxicity, cell-based, Homo sapiens; conditions: mammalian cells expressing Nav1.5; outline: as §4
[28] = biological target: Cytochrome P450 2D6 (Homo sapiens, UniProt P10635); experiment: Inhibition of CYP2D6 in human liver microsomes in presence of NADPH; assay type: ADME, Microsome; outline: as §3
Sequence of Cytochrome P450 2D6 (P10635 whole entry): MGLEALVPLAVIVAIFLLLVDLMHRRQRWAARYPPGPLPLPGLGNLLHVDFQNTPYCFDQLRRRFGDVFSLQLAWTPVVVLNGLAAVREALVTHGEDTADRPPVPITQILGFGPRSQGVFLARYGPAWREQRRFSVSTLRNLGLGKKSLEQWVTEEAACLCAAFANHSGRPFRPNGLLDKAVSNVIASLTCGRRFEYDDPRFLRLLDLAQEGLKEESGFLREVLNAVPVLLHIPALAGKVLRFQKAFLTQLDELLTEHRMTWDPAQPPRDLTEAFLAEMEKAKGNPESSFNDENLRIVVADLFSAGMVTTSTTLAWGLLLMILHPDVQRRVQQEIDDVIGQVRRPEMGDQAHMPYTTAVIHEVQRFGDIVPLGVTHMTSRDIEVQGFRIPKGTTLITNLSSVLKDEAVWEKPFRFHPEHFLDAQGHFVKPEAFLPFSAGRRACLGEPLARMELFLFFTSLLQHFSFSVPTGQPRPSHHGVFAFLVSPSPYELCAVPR

[29] = Metabolic stability in mouse plasma assessed as half life; assay type: ADME, cell-free

| Compound | EC50 [1] | Activity [2] | Activity [3] | half-life [4] | IC50 [5] | half-life at 1 µM [6] | half-life [7] | half-life at 1 µM [8] | IC50 [9] | Activity [10] | IC50 [11] | IC50 [12] | IC50 [13] | Activity [14] | IC50 [15] | inhibition at 10 µM [16] | half-life at 1 µM [17] | Activity [18] | IC50 [19] | IC50 [20] | further results |
| --- | --- | --- | --- | --- | --- | --- | --- | --- | --- | --- | --- | --- | --- | --- | --- | --- | --- | --- | --- | --- | --- |
| C#CC1(NC(=O)C(=O)c2c(C)c(C(=O)Nc3ccc(F)c(C#N)c3)n(C)c2C)COC1 | 0.00063 µM | Non-toxic | Non-toxic | > 4 h | > 50 µM | > 1 h | > 4 h | > 1 h | > 11.8 µM | Non-toxic | 48.6 µM | > 50 µM | > 11.8 µM | Non-toxic | > 50 µM | 7.3% | > 1 h | Non-toxic | > 50 µM | > 10 µM | EC90 [1]: 0.00317 µM; half-life at 1 µM [21]: > 1 h; half-life at 1 µM [22]: > 1 h; IC50 [23]: > 50 µM; half-life [24]: > 4 h; half-life [25]: > 4 h; Activity [26]: Non-toxic; IC50 [27]: > 10 µM; IC50 [28]: > 50 µM; half-life [29]: > 4 h |
| C#CC1(N(COP(=O)([O-])[O-])C(=O)C(=O)c2c(C)c(C(=O)Nc3ccc(F)c(C#N)c3)n(C)c2C)COC1.[Na+].[Na+] | 0.00145 µM | Non-toxic | Non-toxic | > 4 h | > 100 µM | > 1 h | > 4 h | > 1 h | ~50 µM | Non-toxic | > 100 µM | > 100 µM | ~50 µM | Non-toxic | > 100 µM | 11.2% | > 1 h | Non-toxic | > 100 µM | > 300 µM | half-life at 1 µM [21]: > 1 h; half-life at 1 µM [22]: > 1 h; IC50 [23]: > 100 µM; half-life [24]: > 4 h; half-life [25]: > 4 h; Activity [26]: Non-toxic; IC50 [28]: > 100 µM; half-life [29]: > 4 h |
